Source: ChEMBL document CHEMBL3085696, “Aurora isoform selectivity: design and synthesis of imidazo[4,5-b]pyridine derivatives as highly selective inhibitors of Aurora-A kinase in cells” (J Med Chem, 2013)

Assays:
[1] = target: Glycogen synthase kinase-3 beta (Homo sapiens) (UniProt P49841); details: 1 uM
HCT-116 = assay: Antiproliferative activity against human HCT116 cells; assay type: functional
Aurora kinase B [2] = target: T1, Aurora kinase B (Homo sapiens, UniProt Q96GD4); assay: Inhibition of N-terminal Myc tagged aurora-B-mediated histone H3 phosphorylation at S10 in human HeLa cells after 2 hrs; assay type: cell-based
T1 sequence (Q96GD4 whole entry): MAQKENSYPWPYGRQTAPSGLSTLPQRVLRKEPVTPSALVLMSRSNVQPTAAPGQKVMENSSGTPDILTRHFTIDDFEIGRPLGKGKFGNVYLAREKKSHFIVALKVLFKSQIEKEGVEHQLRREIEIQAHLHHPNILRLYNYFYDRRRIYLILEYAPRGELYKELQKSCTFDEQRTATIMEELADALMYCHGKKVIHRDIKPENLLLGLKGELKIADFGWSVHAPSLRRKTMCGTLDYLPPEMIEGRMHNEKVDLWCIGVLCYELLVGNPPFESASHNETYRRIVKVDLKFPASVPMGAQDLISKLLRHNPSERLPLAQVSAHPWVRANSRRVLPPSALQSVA
In short: (§1)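 Cells transfected with Myc-tagged Aurora-A (wild type or T217E, L215R, R220K mutants) and treated with inhibitor concentrations for 2 h. Lysed in LDS buffer; SDS-type PAGE and western blot. Blots probed for P-T288 (Aurora-A autophosphorylation) and phospho-histone H3 S10 (Aurora-B substrate). Blots quantified; IC50 derived; ratio taken as H3 IC50 over T288 IC50.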

Mus musculus = assay: Oral bioavailability in Balb/C mouse at 5 mg/kg; assay type: ADME, organism-based; details: in vivo
In short: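 Female Balb/C mice given 5 mg/kg po or iv in 10% DMSO/5% Tween 20 in saline. Terminal cardiac-puncture plasma taken at 5, 15, 30 min and 1, 2, 4, 6, 24 h. Methanol precipitation with olomoucine internal standard. Analysis by LC/MS (ESI+ MRM).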

Aurora kinase B [3] = target: T1, Aurora kinase B; assay: Inhibition of full-length aurora-B (unknown origin) using 5FAMLRRASLG-CONH2 as substrate after 60 mins
In short: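 Full-length Aurora-B/INCENP complex (1 nM) incubated with 1.5 μM 5FAM-LRRASLG-CONH2 peptide and 15 μM ATP in Tris pH 7.4 buffer with NaCl, MgCl2, DTT, Tween 20. Runs 60 min at room temperature, then EDTA stop. Microfluidic mobility-shift readout of percent conversion. Duplicate 8-point curves, 0.25 pM–200 μM final. IC50 by four-parameter logistic fit.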

[4] = target: T2, Aurora kinase A (Homo sapiens) (UniProt O14965); details: 1 uM
T2 sequence (whole entry): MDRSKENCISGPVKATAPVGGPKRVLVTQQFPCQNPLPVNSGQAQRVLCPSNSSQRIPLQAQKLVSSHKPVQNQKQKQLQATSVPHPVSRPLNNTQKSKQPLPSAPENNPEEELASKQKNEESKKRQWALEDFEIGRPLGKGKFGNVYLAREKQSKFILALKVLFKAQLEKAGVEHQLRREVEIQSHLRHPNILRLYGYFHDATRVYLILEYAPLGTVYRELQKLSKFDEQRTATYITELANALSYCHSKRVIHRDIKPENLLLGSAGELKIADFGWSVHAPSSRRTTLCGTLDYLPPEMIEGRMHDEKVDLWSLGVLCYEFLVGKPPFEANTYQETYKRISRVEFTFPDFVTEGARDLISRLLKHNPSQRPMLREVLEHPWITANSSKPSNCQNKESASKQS

Aurora kinase A [5] = target: T3, Aurora kinase A (Homo sapiens, UniProt O14965, T217E); assay: Inhibition of autophosphorylation of aurora-A T217E mutant at T288 in human HeLa cells after 2 hrs; assay type: cell-based
T3 sequence (O14965 whole entry I57V/T217E): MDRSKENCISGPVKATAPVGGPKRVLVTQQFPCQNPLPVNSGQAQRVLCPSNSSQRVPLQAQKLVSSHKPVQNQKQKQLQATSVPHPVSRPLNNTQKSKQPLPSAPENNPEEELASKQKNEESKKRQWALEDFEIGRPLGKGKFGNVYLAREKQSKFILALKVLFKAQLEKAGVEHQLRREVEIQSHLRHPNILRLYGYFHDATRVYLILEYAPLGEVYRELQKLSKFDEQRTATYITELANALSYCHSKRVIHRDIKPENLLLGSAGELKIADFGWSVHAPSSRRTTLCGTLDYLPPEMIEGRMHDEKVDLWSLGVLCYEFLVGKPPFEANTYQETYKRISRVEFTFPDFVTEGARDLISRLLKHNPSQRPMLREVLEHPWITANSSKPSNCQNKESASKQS
In short: (§2)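 Cells transfected with N-terminal Myc-tagged Aurora-A (wild type or T217E, L215R or R220K mutant, made by Quikchange mutagenesis), then exposed to a range of inhibitor concentrations for 2 h. Lysed in LDS sample buffer, sonicated, boiled, run on LDS-PAGE and blotted to nitrocellulose. Probed with anti-P-T288 (Aurora-A autophosphorylation) and anti-P-histone H3 S10 (Aurora-B substrate) antibodies. Blots quantified and IC50 fitted.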

[6] = target: Vascular endothelial growth factor receptor 1 (Homo sapiens) (UniProt P17948); assay: Inhibition of VEGFR1 (unknown origin) at 1 uM
Chain of Vascular endothelial growth factor receptor 1 (Homo sapiens) (P17948 whole entry): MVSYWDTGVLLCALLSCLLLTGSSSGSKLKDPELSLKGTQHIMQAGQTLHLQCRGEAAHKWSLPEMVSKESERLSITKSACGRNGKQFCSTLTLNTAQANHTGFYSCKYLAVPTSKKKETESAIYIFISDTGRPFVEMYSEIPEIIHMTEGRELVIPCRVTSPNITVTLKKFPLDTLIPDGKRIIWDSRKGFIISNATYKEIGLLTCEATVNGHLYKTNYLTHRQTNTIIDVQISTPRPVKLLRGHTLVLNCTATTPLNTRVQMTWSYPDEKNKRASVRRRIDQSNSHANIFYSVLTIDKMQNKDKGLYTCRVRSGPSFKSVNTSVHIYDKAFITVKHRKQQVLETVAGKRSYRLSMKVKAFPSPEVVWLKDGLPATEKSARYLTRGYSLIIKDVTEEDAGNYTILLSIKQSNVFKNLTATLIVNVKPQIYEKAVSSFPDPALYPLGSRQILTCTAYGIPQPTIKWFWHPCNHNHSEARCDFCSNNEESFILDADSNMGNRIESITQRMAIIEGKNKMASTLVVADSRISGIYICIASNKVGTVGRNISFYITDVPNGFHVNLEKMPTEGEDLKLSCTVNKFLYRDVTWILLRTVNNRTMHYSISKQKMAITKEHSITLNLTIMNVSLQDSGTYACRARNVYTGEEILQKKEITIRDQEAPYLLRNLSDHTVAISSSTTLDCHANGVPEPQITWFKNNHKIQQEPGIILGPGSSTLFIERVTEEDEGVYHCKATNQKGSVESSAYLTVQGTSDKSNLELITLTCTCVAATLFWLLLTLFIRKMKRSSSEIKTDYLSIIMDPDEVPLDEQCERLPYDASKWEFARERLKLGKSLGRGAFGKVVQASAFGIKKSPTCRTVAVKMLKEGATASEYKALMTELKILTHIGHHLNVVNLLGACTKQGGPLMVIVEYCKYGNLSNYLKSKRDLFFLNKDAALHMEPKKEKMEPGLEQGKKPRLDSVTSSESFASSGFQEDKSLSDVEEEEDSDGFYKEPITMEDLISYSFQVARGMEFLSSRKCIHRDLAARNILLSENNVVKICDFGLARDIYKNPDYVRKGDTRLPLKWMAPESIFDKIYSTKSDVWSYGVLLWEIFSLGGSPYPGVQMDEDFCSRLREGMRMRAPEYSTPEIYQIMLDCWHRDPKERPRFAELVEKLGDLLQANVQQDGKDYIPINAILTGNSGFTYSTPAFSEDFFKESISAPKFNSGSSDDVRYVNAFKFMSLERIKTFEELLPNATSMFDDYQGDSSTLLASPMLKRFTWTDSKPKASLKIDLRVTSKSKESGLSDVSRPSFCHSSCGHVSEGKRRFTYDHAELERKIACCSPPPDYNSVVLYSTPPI
In short: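 110-kinase panel profiling, compounds tested at 1 μM, read as percent inhibition.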

[7] = target: T4, Receptor-type tyrosine-protein kinase FLT3 (Homo sapiens, UniProt P36888); assay: Inhibition of FLT3 (unknown origin) at 1 uM
T4 sequence (P36888 whole entry): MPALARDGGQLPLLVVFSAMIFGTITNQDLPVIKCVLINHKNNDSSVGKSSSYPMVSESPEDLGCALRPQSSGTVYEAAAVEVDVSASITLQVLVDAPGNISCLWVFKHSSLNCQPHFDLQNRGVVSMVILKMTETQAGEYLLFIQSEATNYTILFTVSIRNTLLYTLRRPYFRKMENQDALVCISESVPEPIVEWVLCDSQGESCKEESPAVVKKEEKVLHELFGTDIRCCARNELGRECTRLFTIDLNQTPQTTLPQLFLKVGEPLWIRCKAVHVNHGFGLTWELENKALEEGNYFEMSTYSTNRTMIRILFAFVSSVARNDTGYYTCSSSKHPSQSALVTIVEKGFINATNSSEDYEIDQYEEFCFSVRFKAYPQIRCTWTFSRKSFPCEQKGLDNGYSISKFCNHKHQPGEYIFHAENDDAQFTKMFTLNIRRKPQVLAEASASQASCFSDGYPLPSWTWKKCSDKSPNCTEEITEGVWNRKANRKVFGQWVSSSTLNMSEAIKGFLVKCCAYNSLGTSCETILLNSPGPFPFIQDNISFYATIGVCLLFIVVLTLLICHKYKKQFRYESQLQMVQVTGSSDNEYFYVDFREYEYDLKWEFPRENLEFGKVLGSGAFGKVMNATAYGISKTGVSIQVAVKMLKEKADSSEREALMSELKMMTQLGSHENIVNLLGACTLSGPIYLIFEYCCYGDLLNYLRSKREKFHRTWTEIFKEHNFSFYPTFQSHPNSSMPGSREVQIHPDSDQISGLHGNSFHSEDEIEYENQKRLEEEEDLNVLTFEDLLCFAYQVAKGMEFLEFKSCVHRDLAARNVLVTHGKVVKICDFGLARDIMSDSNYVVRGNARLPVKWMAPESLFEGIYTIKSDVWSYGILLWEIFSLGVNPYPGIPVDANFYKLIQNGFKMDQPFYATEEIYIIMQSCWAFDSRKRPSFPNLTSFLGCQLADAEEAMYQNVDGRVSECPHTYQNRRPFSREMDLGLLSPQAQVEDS
In short: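 Single-concentration (1 μM) profiling within a 110-kinase selectivity panel; activity expressed as percent inhibition of each kinase.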

Aurora kinase A [8] = target: T5, Aurora kinase A (Homo sapiens, UniProt O14965); assay: Inhibition of N-terminal HIS-tagged aurora-A (unknown origin) using 5FAM-LRRASLG-CONH2 as substrate after 60 mins
T5 sequence (O14965 whole entry): T2 sequence (whole entry)
In short: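 Aurora-A (5 nM N-terminal His-tagged) incubated with 1.5 μM 5FAM-LRRASLG-CONH2 peptide and 20 μM ATP in 50 mM Tris pH 7.4, 200 mM NaCl, 5 mM MgCl2, 2 mM DTT, 0.1% Tween 20. Runs 60 min at room temperature; EDTA stop. Microfluidic separation of product from substrate. Duplicate 8-point curves, 0.25 pM–200 μM final, 1–2% DMSO. IC50 from four-parameter logistic fit.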

Aurora kinase A [9] = target: T5, Aurora kinase A; assay: Inhibition of autophosphorylation of N-terminal Myc tagged aurora-A at T288 in human HeLa cells after 2 hrs; assay type: cell-based
In short: as §1

Aurora kinase A [10] = target: T3, Aurora kinase A; assay: Inhibition of autophosphorylation of aurora-A T217E mutant at T288 in human HCT116 cells after 2 hrs; assay type: cell-based, HCT-116
In short: as §2

Aurora kinase A [11] = target: T5, Aurora kinase A; assay: Inhibition of autophosphorylation of N-terminal Myc tagged aurora-A at T288 in human HCT116 cells after 2 hrs; assay type: cell-based, HCT-116
In short: as §1

Chain of Glycogen synthase kinase-3 beta (Homo sapiens) (P49841 whole entry, looked up): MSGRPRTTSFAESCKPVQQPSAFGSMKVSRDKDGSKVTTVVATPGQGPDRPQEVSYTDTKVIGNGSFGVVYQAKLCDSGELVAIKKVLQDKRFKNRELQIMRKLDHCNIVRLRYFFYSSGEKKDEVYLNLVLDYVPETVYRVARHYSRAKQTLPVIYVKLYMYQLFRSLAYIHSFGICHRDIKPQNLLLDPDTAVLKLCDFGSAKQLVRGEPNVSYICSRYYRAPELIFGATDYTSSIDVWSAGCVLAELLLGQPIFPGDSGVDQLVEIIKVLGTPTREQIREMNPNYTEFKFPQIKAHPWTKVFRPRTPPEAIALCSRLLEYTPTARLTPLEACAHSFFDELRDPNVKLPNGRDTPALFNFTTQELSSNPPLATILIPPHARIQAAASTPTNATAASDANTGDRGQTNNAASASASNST

`Cc1nn(C)cc1-c1nc2c(Oc3ccc(C(=O)Nc4ccccc4)cc3)c(Cl)cnc2[nH]1` gave an inhibition [1] of over 80%, a GI50 (HCT-116) of 2300 nM and an IC50 (Aurora kinase B [2]) of 76800 nM. The F (Mus musculus) was 100%, the IC50 (Aurora kinase B [3]) was 12700 nM and the inhibition [4] was over 80%. For the same compound, the IC50 (Aurora kinase A [5]) was 4110 nM, the inhibition [6] was over 80% and the IC50 [7] was 162 nM. The IC50 (Aurora kinase A [8]) was 67 nM, the IC50 (Aurora kinase A [9]) was 160 nM and the IC50 (Aurora kinase A [10]) was 960 nM. It also gave an IC50 (Aurora kinase A [11]) of 65 nM.
